Source: ChEMBL document CHEMBL5724801, “EUbOPEN Chemogenomics Library - Multiplex” (2024)
Where “and” joins values, the source holds several entries; their conditions need not be identical. Equal values may be shown once.

System: HEK-293T
Test: Multiplex assay against HEK293T
Type: toxicity, cell-based
Conditions: human
Outline: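 Live cells were stained at seeding with Hoechst33342, BioTracker Green Microtubule Cytoskeleton Dye, MitoTracker Red and Annexin V Alexa Fluor 680. Following compound addition, they were imaged on a CQ1 microscope at 37°C and 5% CO2 and gated by CellPathfinder machine learning into Hoechst high-intensity objects or normal cells, with normal cells split into healthy, pyknosed or fragmented nuclei and pyknosed cells into mitotic or apoptotic. Tubulin, mitochondrial-mass and membrane-permeability phenotypes are per cents of healthy-nucleus cells.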

[1] = 12 h, 1 µM, compound concentration 1 uM
[2] = 12 h, 10 µM, compound concentration 10 uM
[3] = 24 h, 1 µM, compound concentration 1 uM
[4] = 24 h, 10 µM, compound concentration 10 uM
[5] = 48 h, 1 µM, compound concentration 1 uM
[6] = 48 h, 10 µM, compound concentration 10 uM

## CC[C@@H](C)Nc1nc(C)nc2c(-c3ccc(OC)nc3C)c(C)nn12 [PEXACERFONT]
[1]
  Population Apoptotic (%): 33% and 47%
  Population Fragmented Nuclei (%): 7% and 5%
  Population Healthy Nuclei (%): 79% and 82%
  Population Hoechst High Intensity Objects (%): 6% and 8%
  Population Membrane Permeable-Phenotype (%): 0%
  Population Mitochondria Different-Phenotype (%): 45% and 61%
  Population Mitotic Cells (%): 66% and 52%
  Population Normal (%): 93% and 91%
  Population Pyknosed Nuclei (%): 13% and 11%
  Population Tubulin-Different-Phenotype (%): 34% and 31%
  Total Cell Count: 399 and 314
[2]
  Population Apoptotic (%): 38% and 41%
  Population Fragmented Nuclei (%): 6% and 9%
  Population Healthy Nuclei (%): 75% and 74%
  Population Hoechst High Intensity Objects (%): 8% and 11%
  Population Membrane Permeable-Phenotype (%): 0% and 1%
  Population Mitochondria Different-Phenotype (%): 59% and 75%
  Population Mitotic Cells (%): 61% and 58%
  Population Normal (%): 91% and 88%
  Population Pyknosed Nuclei (%): 17% and 16%
  Population Tubulin-Different-Phenotype (%): 54% and 55%
  Total Cell Count: 451 and 321
[3]
  Population Apoptotic (%): 24% and 45%
  Population Fragmented Nuclei (%): 8% and 13%
  Population Healthy Nuclei (%): 79% and 76%
  Population Hoechst High Intensity Objects (%): 3% and 7%
  Population Membrane Permeable-Phenotype (%): 0%
  Population Mitochondria Different-Phenotype (%): 26% and 34%
  Population Mitotic Cells (%): 75% and 54%
  Population Normal (%): 96% and 92%
  Population Pyknosed Nuclei (%): 11% and 9%
  Population Tubulin-Different-Phenotype (%): 21% and 15%
  Total Cell Count: 508 and 387
[4]
  Population Apoptotic (%): 37% and 33%
  Population Fragmented Nuclei (%): 6% and 7%
  Population Healthy Nuclei (%): 79% and 78%
  Population Hoechst High Intensity Objects (%): 7% and 13%
  Population Membrane Permeable-Phenotype (%): 1% and 0%
  Population Mitochondria Different-Phenotype (%): 46% and 70%
  Population Mitotic Cells (%): 62% and 66%
  Population Normal (%): 92% and 86%
  Population Pyknosed Nuclei (%): 14%
  Population Tubulin-Different-Phenotype (%): 52% and 48%
  Total Cell Count: 612 and 371
[5]
  Population Apoptotic (%): 26% and 41%
  Population Fragmented Nuclei (%): 12% and 10%
  Population Healthy Nuclei (%): 80%
  Population Hoechst High Intensity Objects (%): 2%
  Population Membrane Permeable-Phenotype (%): 0% and 1%
  Population Mitochondria Different-Phenotype (%): 22% and 27%
  Population Mitotic Cells (%): 73% and 58%
  Population Normal (%): 97%
  Population Pyknosed Nuclei (%): 7% and 9%
  Population Tubulin-Different-Phenotype (%): 20% and 19%
  Total Cell Count: 816 and 520
[6]
  Population Apoptotic (%): 40%
  Population Fragmented Nuclei (%): 13% and 10%
  Population Healthy Nuclei (%): 77% and 72%
  Population Hoechst High Intensity Objects (%): 7% and 18%
  Population Membrane Permeable-Phenotype (%): 1% and 0%
  Population Mitochondria Different-Phenotype (%): 45% and 53%
  Population Mitotic Cells (%): 59% and 60%
  Population Normal (%): 92% and 81%
  Population Pyknosed Nuclei (%): 9% and 17%
  Population Tubulin-Different-Phenotype (%): 38% and 36%
  Total Cell Count: 692 and 390

## Oc1c(CN2CCN(c3ccccn3)CC2)cc(Cl)c2cccnc12
[1]
  Population Apoptotic (%): 30% and 45%
  Population Fragmented Nuclei (%): 6% and 5%
  Population Healthy Nuclei (%): 83% and 80%
  Population Hoechst High Intensity Objects (%): 7%
  Population Membrane Permeable-Phenotype (%): 0%
  Population Mitochondria Different-Phenotype (%): 44% and 59%
  Population Mitotic Cells (%): 70% and 54%
  Population Normal (%): 92%
  Population Pyknosed Nuclei (%): 10% and 13%
  Population Tubulin-Different-Phenotype (%): 34% and 20%
  Total Cell Count: 424 and 354
[2]
  Population Apoptotic (%): 71% and 73%
  Population Fragmented Nuclei (%): 16% and 18%
  Population Healthy Nuclei (%): 64% and 69%
  Population Hoechst High Intensity Objects (%): 11% and 6%
  Population Membrane Permeable-Phenotype (%): 0%
  Population Mitochondria Different-Phenotype (%): 64% and 70%
  Population Mitotic Cells (%): 28% and 26%
  Population Normal (%): 88% and 93%
  Population Pyknosed Nuclei (%): 18% and 12%
  Population Tubulin-Different-Phenotype (%): 20% and 32%
  Total Cell Count: 197 and 327
[3]
  Population Apoptotic (%): 34% and 33%
  Population Fragmented Nuclei (%): 6% and 7%
  Population Healthy Nuclei (%): 84%
  Population Hoechst High Intensity Objects (%): 3%
  Population Membrane Permeable-Phenotype (%): 0%
  Population Mitochondria Different-Phenotype (%): 22% and 40%
  Population Mitotic Cells (%): 65% and 66%
  Population Normal (%): 96%
  Population Pyknosed Nuclei (%): 9% and 8%
  Population Tubulin-Different-Phenotype (%): 23% and 13%
  Total Cell Count: 529 and 427
[4]
  Population Apoptotic (%): 93% and 81%
  Population Fragmented Nuclei (%): 18% and 21%
  Population Healthy Nuclei (%): 65% and 63%
  Population Hoechst High Intensity Objects (%): 13% and 7%
  Population Membrane Permeable-Phenotype (%): 1%
  Population Mitochondria Different-Phenotype (%): 65% and 78%
  Population Mitotic Cells (%): 6% and 18%
  Population Normal (%): 86% and 92%
  Population Pyknosed Nuclei (%): 15%
  Population Tubulin-Different-Phenotype (%): 19% and 34%
  Total Cell Count: 227 and 354
[5]
  Population Apoptotic (%): 29% and 31%
  Population Fragmented Nuclei (%): 12% and 10%
  Population Healthy Nuclei (%): 80% and 83%
  Population Hoechst High Intensity Objects (%): 3%
  Population Membrane Permeable-Phenotype (%): 0%
  Population Mitochondria Different-Phenotype (%): 22% and 17%
  Population Mitotic Cells (%): 70% and 68%
  Population Normal (%): 96%
  Population Pyknosed Nuclei (%): 6% and 5%
  Population Tubulin-Different-Phenotype (%): 16% and 10%
  Total Cell Count: 689 and 518
[6]
  Population Apoptotic (%): 83% and 94%
  Population Fragmented Nuclei (%): 23% and 28%
  Population Healthy Nuclei (%): 44% and 49%
  Population Hoechst High Intensity Objects (%): 25% and 14%
  Population Membrane Permeable-Phenotype (%): 0%
  Population Mitochondria Different-Phenotype (%): 60% and 81%
  Population Normal (%): 74% and 85%
  Population Pyknosed Nuclei (%): 31% and 22%
  Population Tubulin-Different-Phenotype (%): 30% and 42%
  Total Cell Count: 204 and 295
